# Results reported in ChEMBL document CHEMBL3046500, “Secondary metabolites from Glycine soja and their growth inhibitory effect against Spodoptera litura” (J Agric Food Chem, 2011).
# Active and inactive are the calls of the source. The calls are words filed in the database; no cut-off is given here.
# How the values were obtained:
# [1] = test system: Spodoptera litura; test: Drug metabolism in fourth instar larval stage of Spodoptera litura assessed in excrements after feeding diet containing compound by HPLC analysis; assay type: ADME, organism-based; settings: in vivo, po
# Method in brief: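 Excrement from treated and control larvae was collected separately, extracted with methanol under ultrasonication (3 × 20 min), centrifuged, and the supernatant run on RP-18 HPLC (250 × 4.6 mm, 5 μm) at 30 °C and 1.0 mL/min. Elution used a water/methanol gradient set per analyte over 0–30 min, then 95% methanol. DAD read at 210/238/254/280 nm; TLC (CHCl3/MeOH 4:1) for a non-UV-absorbing analyte.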
# [2] = test system: Spodoptera litura; test: Insecticidal activity against fourth instar larval stage of Spodoptera litura in glandless fresh cabbage leaves assessed as growth inhibition measured 3 days after feeding diet containing compound; assay type: functional, organism-based
# Method in brief: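 Larvae starved 4 h, weighed, then placed on treated material for 4 h. They were then moved to fresh untreated leaves or artificial diet. This was repeated every 24 h, with each larva's weight recorded. Seven replicates per treatment; whole experiment run three times.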
# [3] = test system: Spodoptera litura; test: Antifeedant activity against fourth instar larval stage of Spodoptera litura on fresh cabbage leaves; assay type: functional, organism-based
SMILES,Drug metabolism [1],growth inhibition (GI) [2],Activity [3]
O=c1c(-c2ccc(O)cc2)coc2cc(O)ccc12 [DAIDZEIN],Not Active,Active,inactive
O=c1c(-c2ccc(O)cc2)coc2cc(O)cc(O)c12 [GENISTEIN],Active,inactive,inactive
O=c1c(-c2ccc(O)cc2)coc2cc(O[C@@H]3O[C@H](CO)[C@@H](O)[C@H](O)[C@H]3O)cc(O)c12 [GENISTIN],Active,inactive,inactive
CO[C@H]1[C@H](O)[C@@H](O)[C@@H](O)[C@H](O)[C@@H]1O [METHYLINOSITOL],Active,inactive,inactive
